Laboratory results published in ChEMBL document CHEMBL1129574, “Synthesis, structure-activity relationships, and pharmacokinetic properties of dihydroorotate dehydrogenase inhibitors: 2-cyano-3-cyclopropyl-3-hydroxy-N-[3'-methyl-4'-(trifluoromethyl)phenyl ] propenamide and related compounds” (J Med Chem, 1996).

Key:
Rattus norvegicus [1] = test: In vivo for its ability to inhibit delayed type hypersensitivity in rat following 10 mg/kg administration.
[2] = target: Dihydroorotate dehydrogenase (quinone), mitochondrial (Mus musculus, UniProt O35435); test: Inhibitory concentration tested on enzyme dihydroorotate dehydrogenase in mouse
Chain of Dihydroorotate dehydrogenase (quinone), mitochondrial (Mus musculus, UniProt O35435) (O35435 whole entry): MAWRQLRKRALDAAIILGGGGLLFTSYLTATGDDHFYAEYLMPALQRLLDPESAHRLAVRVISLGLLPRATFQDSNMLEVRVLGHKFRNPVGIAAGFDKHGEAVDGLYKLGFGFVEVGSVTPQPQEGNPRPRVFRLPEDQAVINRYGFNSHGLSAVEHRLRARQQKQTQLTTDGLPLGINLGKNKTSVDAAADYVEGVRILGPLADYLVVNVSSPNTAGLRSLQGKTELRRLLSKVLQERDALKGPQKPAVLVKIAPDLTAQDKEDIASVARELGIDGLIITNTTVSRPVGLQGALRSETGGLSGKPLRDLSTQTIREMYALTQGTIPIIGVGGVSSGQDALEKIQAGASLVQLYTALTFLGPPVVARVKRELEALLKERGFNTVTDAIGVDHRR

Mus musculus [3] = test: In vivo for its ability to inhibit delayed type hypersensitivity in mouse following 30 mg/kg administration.; assay type: functional
In short: (§1)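 Male CD-1 mice (25–30 g, n = 8-16) sensitized day 0 by s.c. 1 mg methylated BSA in saline/Freund's complete adjuvant; negative controls saline/FCA. Day 7 challenge: MBSA 0.1 mg into right hind footpad, saline in left. Oral dosing once daily days 4–6 plus twice on day 7 (1 h before, 6 h after challenge). Paw edema read 24 h post-challenge; Student's t-test.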

[4] = target: Dihydroorotate dehydrogenase (quinone), mitochondrial (Rattus norvegicus, UniProt Q63707); test: Inhibitory concentration tested against enzyme dihydroorotate dehydrogenase in rat
Chain of Dihydroorotate dehydrogenase (quinone), mitochondrial (Rattus norvegicus, UniProt Q63707) (Q63707 whole entry): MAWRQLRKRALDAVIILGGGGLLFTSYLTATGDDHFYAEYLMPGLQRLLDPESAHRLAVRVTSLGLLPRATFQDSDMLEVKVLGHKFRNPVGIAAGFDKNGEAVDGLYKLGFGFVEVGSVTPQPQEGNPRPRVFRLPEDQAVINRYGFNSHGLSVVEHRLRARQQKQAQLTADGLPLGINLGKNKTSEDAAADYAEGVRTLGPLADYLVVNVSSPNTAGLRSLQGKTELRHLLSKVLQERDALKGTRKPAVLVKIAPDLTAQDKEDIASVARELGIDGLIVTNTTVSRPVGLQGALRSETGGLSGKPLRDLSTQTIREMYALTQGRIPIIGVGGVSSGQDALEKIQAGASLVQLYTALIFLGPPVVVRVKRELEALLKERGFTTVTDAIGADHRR

[5] = t1/2 in rat plasma after oral dose (10 mg/kg); assay type: ADME, organism-based
In short: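 Male Wistar CFHB rats (190–220 g, n=3/time point) given 10 mg/kg orally by gavage (10 mL/kg). Cardiac-puncture blood under ether at 0, 1, 3, 6, 24, 48, 72 h, individual heparinized samples; plasma kept at −20 °C. Levels by HPLC (ODS column, 0.1 M pH 7 phosphate 65%/acetonitrile 35%, UV 300 nm), internal standard, peak-area calibration from spiked blank plasma.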

[6] = t1/2 in mouse plasma after oral dose (30/mg/Kg); assay type: ADME, organism-based
In short: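 Male CD-1 mice (25–32 g, n=5/time point) gavaged orally 30 mg/kg (10 mL/kg). Blood by exsanguination under ether at 0, 1, 3, 6, 24, 48, 72 h, pooled per time point, heparinized; plasma stored −20 °C. Drug quantified by reversed-phase HPLC (ODS, pH 7 phosphate/acetonitrile 65:35, UV 300 nm) with internal standard and spiked-plasma calibration.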

Mus musculus [7] = test: In vivo ability to inhibit delayed type hypersensitivity in mouse at a concentration of 100 mg/kg; assay type: functional
In short: as §1

Rattus norvegicus [8] = test: In vivo ability to inhibit delayed type hypersensitivity in rat at a concentration of 50 mg/kg; assay type: functional
In short: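 Male CFHB rats (160-180 g, n=7-12) sensitized day 0 by tail-base s.c. FCA (0.4 mg M. tuberculosis in liquid paraffin); controls got incomplete adjuvant. Day 7 challenge: soluble M. tuberculosis extract 0.4 mg into right hind footpad, saline in left. Oral dosing once daily days 4-6 and twice day 7 (1 h before, 6 h after). Edema read at 24 h; Student's t-test.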

Row | SMILES | inhibition in vivo at 10 mg/kg (Rattus norvegicus [1]) | IC50 [2] | inhibition in vivo at 30 mg/kg (Mus musculus [3]) | IC50 [4] | half-life [5] | half-life [6] | inhibition in vivo at 100 mg/kg (Mus musculus [7]) | inhibition in vivo at 50 mg/kg (Rattus norvegicus [8])
1 | N#C/C(C(=O)Nc1ccc(C(=O)c2ccc(Cl)cc2)cc1)=C(/O)C1CC1 | -19% | 562 nM | 4% | 590 nM |  |  |  | 
2 | Cc1oncc1C(=O)Nc1ccc(C(F)(F)F)cc1 [LEFLUNOMIDE] | 78% | 30 nM | 84% | 9 nM |  |  |  | 
3 | N#C/C(C(=O)Nc1ccc(Oc2ccc(C(F)(F)F)cc2)cc1)=C(/O)C1CC1 | 39% | 1510 nM | -17% | 3550 nM |  |  |  | 
4 | N#C/C(C(=O)Nc1ccc(Br)cn1)=C(/O)C1CC1 | 66% |  | 4% | 37 nM | 13 h | 7 h |  | 
5 | COC(=O)c1ccc(NC(=O)/C(C#N)=C(\O)C2CC2)cc1 |  | 1120 nM |  |  |  |  | 34% | 59%
6 | CC(=O)c1ccc(NC(=O)/C(C#N)=C(\O)C2CC2)cc1 | 59% | 3800 nM |  | 68 nM | 6 h | 4 h | 32% | 
7 | Cc1cc(NC(=O)/C(C#N)=C(\O)C2CC2)ccc1C#N | 50% | 36 nM | 66% | 28 nM | 6 h | 7 h |  | 
8 | N#C/C(C(=O)Nc1ccc(-c2ccc(F)cc2)cc1)=C(/O)C1CC1 | 79% | 8510 nM | 53% | 2140 nM |  |  |  | 
9 | N#C/C(C(=O)Nc1ccc(Oc2ccccc2)cc1)=C(/O)C1CC1 |  |  |  | 290 nM |  |  | 9% | 6%
10 | Cc1cc(NC(=O)/C(C#N)=C(\O)C2CC2)ccc1Cl | 42% | 40 nM | 41% | 33 nM | 2 h | 8 h |  | 
11 | N#C/C(C(=O)Nc1ccc(N)cc1)=C(/O)C1CC1 |  | 31600 nM |  | 21900 nM |  |  | 32% | 1%
12 | N#C/C(C(=O)Nc1ccc(-c2ccccc2)cc1)=C(/O)C1CC1 |  |  |  | 1480 nM |  |  | 33% | 70%
13 | N#C/C(C(=O)Nc1ccc(C(N)=O)cc1)=C(/O)C1CC1 |  | > 100000 nM |  | 14100 nM |  |  | -18% | 20%
14 | N#C/C(C(=O)Nc1ccc(Cl)cn1)=C(/O)C1CC1 |  | 200 nM |  | 76 nM |  |  | 48% | 64%
15 | Cc1cc(NC(=O)/C(C#N)=C(\O)C2CC2)ccc1Br |  | 63 nM |  | 50 nM | 4 h | 2 h | 86% | 66%
16 | N#C/C(C(=O)Nc1ccncc1)=C(/O)C1CC1 |  | 8910 nM |  | 11700 nM |  |  | 22% | 17%
17 | N#C/C(C(=O)Nc1ccc(C(F)(F)F)cc1)=C(/O)C1CCCO1 (configuration not stated) |  | 7940 nM |  | 44700 nM |  |  | 29% | 11%
18 | N#C/C(C(=O)Nc1ccc(C(F)(F)F)cc1)=C(/O)C1CCC1 |  | 209 nM |  | 282 nM |  |  | 4% | 1%

Row | SMILES | inhibition in vivo at 10 mg/kg (Rattus norvegicus [1]) | IC50 [2] | inhibition in vivo at 30 mg/kg (Mus musculus [3]) | IC50 [4] | half-life [5] | half-life [6] | inhibition in vivo at 100 mg/kg (Mus musculus [7]) | inhibition in vivo at 50 mg/kg (Rattus norvegicus [8])
19 | CN(C(=O)c1ccc(NC(=O)/C(C#N)=C(\O)C2CC2)cc1)c1ccc(Cl)cc1 |  | 2240 nM |  | 19100 nM |  |  | -8% | 22%
20 | N#C/C(C(=O)Nc1ccc(O)cc1)=C(/O)C1CC1 |  | > 100000 nM |  | 7940 nM |  |  | -11% | 37%
21 | N#C/C(C(=O)Nc1ccc(C(F)(F)F)cc1)=C(/O)C1CCCN1 (configuration not stated) |  | > 100000 nM |  | > 100000 nM |  |  | -4% | -16%
22 | N#C/C(C(=O)Nc1ccc(C(F)(F)F)cc1)=C(/O)C1CCCC1 |  | 28200 nM |  | 31600 nM |  |  | 58% | 19%
23 | N#C/C(C(=O)Nc1ccc(-c2cccs2)cc1)=C(/O)C1CC1 | 34% | 2510 nM |  | 631 nM |  |  |  | 
24 | N#C/C(C(=O)Nc1ccc(/C=C/c2ccc(Cl)cc2)cc1)=C(/O)C1CC1 |  | 12600 nM |  |  | > 30 h | 43 h | 69% | 46%
25 | N#C/C(C(=O)Nc1ccc(Cl)nc1)=C(/O)C1CC1 |  | 1780 nM | 9% |  |  |  |  | 71%
26 | Cc1ccc(NC(=O)/C(C#N)=C(\O)C2CC2)cc1Cl |  | 282 nM |  | 79 nM |  |  | 43% | 31%
27 | N#C/C(C(=O)Nc1ccc(-c2ncco2)cc1)=C(/O)C1CC1 |  | 20000 nM |  | 4270 nM |  |  | 17% | 42%
28 | Cc1cc(Cl)ccc1NC(=O)/C(C#N)=C(\O)C1CC1 | 30% | 3720 nM | 54% | 1250 nM |  |  |  | 
29 | N#C/C(C(=O)Nc1ccc(-c2ccco2)cc1)=C(/O)C1CC1 |  | 5900 nM |  |  |  |  | -13% | 58%
30 | N#C/C(C(=O)Nc1ccc(C=Cc2ccc(Cl)cc2)cc1)=C(/O)C1CC1 |  | 22 nM |  |  |  |  | 19% | 52%
31 | CN1CCCC1/C(O)=C(\C#N)C(=O)Nc1ccc(C(F)(F)F)cc1 (configuration not stated) |  | > 100000 nM |  | > 100000 nM |  |  | 10% | 23%
32 | N#C/C(C(=O)Nc1ccc(C(=O)O)cc1)=C(/O)C1CC1 |  | 3720 nM |  | 1480 nM |  |  | -6% | 39%
33 | N#C/C(C(=O)Nc1ccc(C(F)(F)F)cc1)=C(/O)C1CCOC1 (configuration not stated) |  | 11700 nM |  | 17800 nM |  |  | 29% | 14%
34 | COc1ccc(NC(=O)/C(C#N)=C(\O)C2CC2)cc1 |  | 3720 nM |  | 186 nM |  |  | 9% | 57%
35 | N#C/C(C(=O)Nc1ccc(C#Cc2ccc(Cl)cc2)cc1)=C(/O)C1CC1 | 61% | 5000 nM | 61% |  | 84 h | 68 h |  | 
36 | N#C/C(C(=O)Nc1ccc(-c2nc(C(F)(F)F)cs2)cc1)=C(/O)C1CC1 | 30% | 50000 nM |  | 3000 nM |  |  |  | 
